# Activity calls are given as the source filed them. No cut-off for these calls is given here.
# Molecular target: T1, Fructose-1,6-bisphosphatase 1 (Homo sapiens, UniProt P09467)
# T1 sequence (P09467 whole entry): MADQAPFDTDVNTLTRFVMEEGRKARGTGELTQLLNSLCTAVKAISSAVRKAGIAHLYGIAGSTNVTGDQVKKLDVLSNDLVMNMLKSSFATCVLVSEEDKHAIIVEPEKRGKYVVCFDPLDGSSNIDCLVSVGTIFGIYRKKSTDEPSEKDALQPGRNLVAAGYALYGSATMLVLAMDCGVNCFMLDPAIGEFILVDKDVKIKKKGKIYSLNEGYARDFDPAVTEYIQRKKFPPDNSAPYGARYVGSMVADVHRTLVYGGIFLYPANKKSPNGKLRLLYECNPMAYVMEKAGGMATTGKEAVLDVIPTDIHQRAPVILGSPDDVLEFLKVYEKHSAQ
# Assay: Inhibition of human FBPase expressed in Escherichia coli BL21 (DE3) using FBP as substrate incubated for 5 mins by malachite green dye based spectrophotometry
# Conditions: not given
row,SMILES,IC50
1,CCOC(=O)C(C)(C)Oc1ccccc1/C=C/[N+](=O)[O-],2700 nM
2,CCOC(=O)C(C)(C)Oc1ccc(Cl)c(/C=C/[N+](=O)[O-])c1,2900 nM
3,Nc1ncnc2c1ncn2[C@@H]1O[C@H](COP(=O)(O)O)[C@@H](O)[C@H]1O [ADENOSINE PHOSPHATE],2300 nM
4,O=[N+]([O-])/C=C/c1ccccc1 [(2-NITROVINYL)BENZENE],3500 nM
5,CCOC(=O)C(C)(C)Oc1ccc(/C=C/[N+](=O)[O-])cc1Cl,1600 nM
6,CCOC(=O)C(C)(C)Oc1ccc(/C=C/[N+](=O)[O-])cc1,3100 nM
7,CCOC(=O)C(C)(C)Oc1cc(/C=C/[N+](=O)[O-])ccc1OC(F)F,1600 nM
8,CCOC(=O)C(C)(C)Oc1ccc(F)cc1/C=C/[N+](=O)[O-],7000 nM
9,CCOC(=O)C(C)(C)Oc1cc(/C=C/[N+](=O)[O-])ccc1Cl,830 nM
10,CCOC(=O)C(C)(C)Oc1ccc(/C=C/[N+](=O)[O-])c(Cl)c1,1800 nM
11,CCOC(=O)C(C)(C)Oc1ccc(Br)c(/C=C/[N+](=O)[O-])c1,790 nM
12,CCOC(=O)C(C)(C)Oc1cccc(/C=C/[N+](=O)[O-])c1,1000 nM
13,CCCCCCCC/C=C(\CCCCCCCC(=O)O)[N+](=O)[O-] [NITROLEIC ACID],58000 nM
14,CCOC(=O)C(C)(C)Oc1ccc(Cl)cc1/C=C/[N+](=O)[O-],8200 nM

# Tested on: Hepatocyte
# Assay: Inhibition of lipid accumulation in C57BLKS rat Primary hepatocytes assessed as reduction in insulin and glucose-induced TG level at 100 uM incubated for 24 hrs
# Format: functional, cell-based
# Conditions: not given
# Outline: (§1)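 After overnight culture in DMEM, rat primary hepatocytes pretreated with compounds, then held in 25 mM glucose plus 500 nM insulin for 24 h to induce lipid accumulation. Triglyceride and total cholesterol measured with assay kits and normalized to BCA protein. Means ± SEM of four independent experiments.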
row,SMILES,inhibition
1,CCOC(=O)C(C)(C)Oc1ccc(Cl)c(/C=C/[N+](=O)[O-])c1,inactive
2,CCOC(=O)C(C)(C)Oc1ccc(Cl)cc1/C=C/[N+](=O)[O-],inactive

# Tested on: Hepatocyte
# Assay: Inhibition of lipid accumulation in C57BLKS rat Primary hepatocytes assessed as reduction in insulin and glucose-induced TC level incubated for 24 hrs
# Format: functional, cell-based
# Conditions: not given
# Outline: as §1
row,SMILES,inhibition
1,CCOC(=O)C(C)(C)Oc1ccc(Cl)c(/C=C/[N+](=O)[O-])c1,Dose-dependent effect
2,CCOC(=O)C(C)(C)Oc1ccc(Cl)cc1/C=C/[N+](=O)[O-],Dose-dependent effect

# Tested on: Hepatocyte
# Assay: Cytotoxicity against C57BLKS rat Primary hepatocytes assessed as cell viability by measuring cellular protein level at 1 to 100 uM in presence of cAMP and Dex by bicinchoninic acid method
# Format: cell-based
# Conditions: not given
# Outline: (§2)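 Primary hepatocytes isolated from rat, cultured overnight in DMEM with 10% FBS, then exposed to compounds. Cellular protein per group measured by bicinchoninic acid (BCA) method as a viability control. The same protein values serve to normalize glucose, TG and TC contents. Pathological stimulation where applicable: 1 µM dexamethasone plus 200 µM cAMP, or 25 mM glucose plus 500 nM insulin for 24 h. Means ± SEM, four independent experiments.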
row,SMILES,Activity
1,CCOC(=O)C(C)(C)Oc1ccc(Cl)c(/C=C/[N+](=O)[O-])c1,Non-Toxic
2,CCOC(=O)C(C)(C)Oc1ccc(Cl)cc1/C=C/[N+](=O)[O-],Non-Toxic

# Tested on: Hepatocyte
# Assay: Inhibition of glucose production in C57BLKS rat Primary hepatocytes at 400 uM incubated for 3 hrs by glucose assay kit method relative to control
# Format: functional
# Conditions: not given
# Outline: (§3)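 Rat primary hepatocytes cultured overnight in DMEM/10% FBS, then pretreated with compounds for 3 h in fresh medium. Switched to glucose-free DMEM with 2 mM sodium pyruvate, 20 mM sodium lactate and compound for 3 h. Medium glucose measured with a kit and normalized to BCA protein. Pathological arm adds 1 µM dexamethasone plus 200 µM cAMP for 3 h. Means ± SEM, n=4.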
row,SMILES,inhibition at 400 µM
1,CCOC(=O)C(C)(C)Oc1ccc(Cl)c(/C=C/[N+](=O)[O-])c1,90%
2,CCOC(=O)C(C)(C)Oc1ccc(Cl)cc1/C=C/[N+](=O)[O-],90%

# Tested on: not listed separately
# Assay: Cytotoxicity against C57BLKS rat Primary hepatocytes assessed as cell viability incubated for 6 hrs by SRB assay
# Format: cell-based, Hepatocyte
# Conditions: read-out: Activity
# Outline: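 Rat primary hepatocytes under physiological conditions exposed to compounds for 6 h. Viability read by sulforhodamine B staining. Means ± SEM of four independent experiments.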
row,SMILES,viability at 6 h
1,CCOC(=O)C(C)(C)Oc1ccc(Cl)c(/C=C/[N+](=O)[O-])c1,> 80%
2,CCOC(=O)C(C)(C)Oc1ccc(Cl)cc1/C=C/[N+](=O)[O-],> 80%

# Tested on: Hepatocyte
# Assay: Inhibition of lipid accumulation in C57BLKS rat Primary hepatocytes assessed as reduction in insulin and glucose-induced TC level at 25 uM incubated for 24 hrs
# Format: functional, cell-based
# Conditions: not given
# Outline: as §1
row,SMILES,inhibition
1,CCOC(=O)C(C)(C)Oc1ccc(Cl)c(/C=C/[N+](=O)[O-])c1,Active
2,CCOC(=O)C(C)(C)Oc1ccc(Cl)cc1/C=C/[N+](=O)[O-],Active

# Tested on: Hepatocyte
# Assay: Inhibition of glucose production in cAMP and Dex pre-treated C57BLKS rat Primary hepatocytes incubated for 3 hrs by glucose assay kit method
# Format: functional, cell-based
# Conditions: not given
# Outline: as §3
row,SMILES,inhibition
1,CCOC(=O)C(C)(C)Oc1ccc(Cl)c(/C=C/[N+](=O)[O-])c1,Dose-dependent effect
2,CCOC(=O)C(C)(C)Oc1ccc(Cl)cc1/C=C/[N+](=O)[O-],Dose-dependent effect

# Tested on: Hepatocyte
# Assay: Inhibition of glucose production in C57BLKS rat Primary hepatocytes incubated for 3 hrs by glucose assay kit method
# Format: functional, cell-based
# Conditions: not given
# Outline: as §3
row,SMILES,inhibition
1,CCOC(=O)C(C)(C)Oc1ccc(Cl)c(/C=C/[N+](=O)[O-])c1,Dose-dependent effect
2,CCOC(=O)C(C)(C)Oc1ccc(Cl)cc1/C=C/[N+](=O)[O-],Dose-dependent effect

# Tested on: Hepatocyte
# Assay: Cytotoxicity against C57BLKS rat Primary hepatocytes assessed as cell viability by measuring cellular protein level at 10 to 400 uM by bicinchoninic acid method
# Format: cell-based
# Conditions: not given
# Outline: as §2
row,SMILES,Activity
1,CCOC(=O)C(C)(C)Oc1ccc(Cl)c(/C=C/[N+](=O)[O-])c1,Non-Toxic
2,CCOC(=O)C(C)(C)Oc1ccc(Cl)cc1/C=C/[N+](=O)[O-],Non-Toxic

# Tested on: Hepatocyte
# Assay: Inhibition of glucose production in cAMP and Dex pre-treated C57BLKS rat Primary hepatocytes at 1 uM incubated for 3 hrs by glucose assay kit method
# Format: functional, cell-based
# Conditions: not given
# Outline: as §3
row,SMILES,inhibition
1,CCOC(=O)C(C)(C)Oc1ccc(Cl)c(/C=C/[N+](=O)[O-])c1,Active
2,CCOC(=O)C(C)(C)Oc1ccc(Cl)cc1/C=C/[N+](=O)[O-],Active

# Tested on: Hepatocyte
# Assay: Cytotoxicity against C57BLKS rat Primary hepatocytes assessed as cell viability by measuring cellular protein level at 10 to 100 uM in presence of insulin and glucose by bicinchoninic acid method
# Format: cell-based
# Conditions: not given
# Outline: as §2
row,SMILES,Activity
1,CCOC(=O)C(C)(C)Oc1ccc(Cl)c(/C=C/[N+](=O)[O-])c1,Non-Toxic
2,CCOC(=O)C(C)(C)Oc1ccc(Cl)cc1/C=C/[N+](=O)[O-],Non-Toxic

# Molecular target: T2, Fructose-1,6-bisphosphatase 1 (Homo sapiens) (UniProt P09467)
# T2 sequence (whole entry): T1 sequence (P09467 whole entry)
# Assay: Inhibition of human FBPase expressed in Escherichia coli BL21 (DE3) at 500 uM using FBP as substrate incubated for 5 mins by malachite green dye based spectrophotometry relative to control
# Conditions: not given
row,SMILES,inhibition
1,O=C/C=C/c1ccccc1,15%
2,S=C=NCc1ccccc1,4.1%
3,O=C1C=CCC1,29%
4,c1ccc(C2CO2)cc1 (configuration not stated),31%
5,COC(=O)/C=C/C(=O)OC,22%
6,CC(=O)C=O,19%
7,O=C(O)/C=C/C(=O)O,9.5%
8,C=C(CC)C(=O)c1ccc(OCC(=O)O)c(Cl)c1Cl,56%
9,C=CC(=O)Nc1ccccc1,17%

# Tested on: Hepatocyte
# Assay: Inhibition of lipid accumulation in C57BLKS rat Primary hepatocytes assessed as reduction in insulin and glucose-induced TG level at 25 uM incubated for 24 hrs
# Format: functional, cell-based
# Conditions: not given
# Outline: as §1
row,SMILES,inhibition
1,CCOC(=O)C(C)(C)Oc1ccc(Cl)c(/C=C/[N+](=O)[O-])c1,Active
2,CCOC(=O)C(C)(C)Oc1ccc(Cl)cc1/C=C/[N+](=O)[O-],Active

# — ChEMBL document CHEMBL4311987, “Discovery of novel allosteric site and covalent inhibitors of FBPase with potent hypoglycemic effects” (Eur J Med Chem, 2019)
